pIC50: −log10 of the molar value.
Tests used:
[1] = test system: HeLa; assay: Antiproliferative activity against human HeLa cells after 48 hrs by MTT assay; assay type: functional, cell-based
Outline: (§1)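 Cells seeded at 3 × 10^3/well and grown 24 h, then exposed to compounds for 48 h. MTT (5 mg/ml stock) added for 2 h at 37 °C, supernatant removed, formazan dissolved in DMSO 15-20 min. Absorbance read at 570 nm. IC50 per cell line, mean of three determinations.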

[2] = Antiproliferative activity against human H460 cells after 48 hrs by MTT assay; assay type: functional, cell-based; conditions: NCI-H460, 48 h; outline: as §1
[3] = Antiproliferative activity against human A875 cells after 48 hrs by MTT assay; assay type: functional, cell-based; conditions: A875, 48 h; outline: as §1
[4] = Induction of apoptosis in human A875 cells at 1.5 uM after 48 hrs by propidium iodide staining-based flow cytometric analysis (reference value: 1.56%); assay type: functional
[5] = Cell cycle arrest in human A875 cells assessed as accumulation at G2/M phase at 0.75 uM after 48 hrs by propidium iodide staining-based flow cytometric analysis (reference value: 10.36%); assay type: functional
[6] = test system: A549; assay: Antiproliferative activity against human A549 cells after 48 hrs by MTT assay; assay type: functional, cell-based; conditions: A549, 48 h; outline: as §1
[7] = Cell cycle arrest in human A875 cells assessed as accumulation at S phase at 1.5 uM after 48 hrs by propidium iodide staining-based flow cytometric analysis (reference value: 11.46%); assay type: functional
[8] = Induction of apoptosis in human A875 cells at 1.5 uM after 24 hrs by propidium iodide staining-based flow cytometric analysis (reference value: 1.14%); assay type: functional
[9] = test system: A875; assay: Induction of apoptosis in human A875 cells assessed as appearance of condensed nuclei after 36 hrs by Hoechst 33342 staining-based fluorescence microscopic analysis; assay type: functional, cell-based
Outline: (§2)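 A875 cells (1 × 10^5/well) cultured 24 h, then treated for 36 h at 0.38, 0.75 or 1.5 µM. After PBS rinse and fixation in 75% ethanol, morphology checked by inverted bright-field microscope. Nuclei then stained with Hoechst 33342 (2 µg/mL in PBS) and examined by fluorescence microscopy for condensed, fragmented nuclei.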

[10] = test system: BXPC-3; assay: Antiproliferative activity against human BxPC3 cells after 48 hrs by MTT assay; assay type: functional, cell-based; conditions: BXPC-3, 48 h; outline: as §1
[11] = Induction of apoptosis in human A875 cells at 0.38 uM after 48 hrs by propidium iodide staining-based flow cytometric analysis (reference value: 1.56%); assay type: functional
[12] = Cell cycle arrest in human A875 cells assessed as accumulation at S phase at 0.38 uM after 48 hrs by propidium iodide staining-based flow cytometric analysis (reference value: 11.46%); assay type: functional
[13] = test system: HT-29; assay: Antiproliferative activity against human HT-29 cells after 48 hrs by MTT assay; assay type: functional, cell-based; conditions: HT-29, 48 h; outline: as §1
[14] = Cell cycle arrest in human A875 cells assessed as accumulation at G0/G1 phase at 1.5 uM after 48 hrs by propidium iodide staining-based flow cytometric analysis (reference value: 78.18%); assay type: functional
[15] = Cell cycle arrest in human A875 cells assessed as accumulation at G0/G1 phase at 0.75 uM after 48 hrs by propidium iodide staining-based flow cytometric analysis (reference value: 78.18%); assay type: functional
[16] = Cell cycle arrest in human A875 cells assessed as accumulation at G2/M phase at 1.5 uM after 48 hrs by propidium iodide staining-based flow cytometric analysis (reference value: 10.36%); assay type: functional
[17] = test system: HepG2; assay: Antiproliferative activity against human HepG2 cells after 48 hrs by MTT assay; assay type: functional, cell-based; conditions: HepG2, 48 h; outline: as §1
[18] = test system: A875; assay: Induction of apoptosis in human A875 cells after 48 hrs by propidium iodide staining-based flow cytometric analysis; assay type: functional, cell-based
[19] = test system: SMMC-7721; assay: Antiproliferative activity against human SMMC7721 cells after 48 hrs by MTT assay; assay type: functional, cell-based; conditions: SMMC-7721, 48 h; outline: as §1
[20] = Cell cycle arrest in human A875 cells assessed as accumulation at G2/M phase at 0.38 uM after 48 hrs by propidium iodide staining-based flow cytometric analysis (reference value: 10.36%); assay type: functional
[21] = Induction of apoptosis in human A875 cells at 0.75 uM after 48 hrs by propidium iodide staining-based flow cytometric analysis (reference value: 1.56%); assay type: functional
[22] = test system: A875; assay: Induction of apoptosis in human A875 cells assessed as cell shrinkage and rounding up after 36 hrs by Hoechst 33342 staining-based fluorescence microscopic analysis; assay type: functional; outline: as §2
[23] = Cell cycle arrest in human A875 cells assessed as accumulation at S phase at 0.75 uM after 48 hrs by propidium iodide staining-based flow cytometric analysis (reference value: 11.46%); assay type: functional
[24] = test system: HCT-116; assay: Antiproliferative activity against human HCT116 cells after 48 hrs by MTT assay; assay type: functional, cell-based; conditions: HCT-116, 48 h; outline: as §1
[25] = Cell cycle arrest in human A875 cells assessed as accumulation at G0/G1 phase at 0.38 uM after 48 hrs by propidium iodide staining-based flow cytometric analysis (reference value: 78.18%); assay type: functional
[26] = Induction of apoptosis in human A875 cells at 0.38 uM after 24 hrs by propidium iodide staining-based flow cytometric analysis (reference value: 1.14%); assay type: functional
[27] = Induction of apoptosis in human A875 cells at 0.75 uM after 24 hrs by propidium iodide staining-based flow cytometric analysis (reference value: 1.14%); assay type: functional
[28] = test system: Bel-7402; assay: Antiproliferative activity against human Bel7402 cells after 48 hrs by MTT assay; assay type: functional, cell-based; conditions: Bel-7402, 48 h; outline: as §1

O=C(CSc1nnc(NC(=O)CCl)s1)Nc1ccc(Cl)cn1
pIC50 [1]: 5.44 | pIC50 [2]: 5.24 | pIC50 [3]: 5.07

C=CC(=O)Nc1ccc(SCC(=O)Nc2ccccn2)cc1
pIC50 [1]: < 4.10 | pIC50 [2]: 4.11 | pIC50 [3]: 4.63

O=C(CSc1nnc(NC(=O)C(Cl)Cl)s1)Nc1ccc(Br)cn1
pIC50 [1]: 4.82 | pIC50 [2]: 5.28 | pIC50 [3]: 5.19

O=C(CCl)Nc1ccc(SCC(=O)Nc2ccc(Cl)cn2)cc1
Activity [4]: 61.59% | Activity [5]: 21.8% | pIC50 [6]: 6.23 | Activity [7]: 39.6% | Activity [8]: 42.88% | Activity [9]: Dose-dependent effect | pIC50 [10]: 6.72 | Activity [11]: 11.17% | Activity [12]: 29.1% | pIC50 [13]: 5.06 | Activity [14]: 30.5% | Activity [15]: 48.9% | Activity [16]: 29.9% | pIC50 [17]: 5.44 | Activity [18]: Dose-dependent effect | pIC50 [19]: 6.46 | pIC50 [1]: 5.60 | Activity [20]: 10.8% | Activity [21]: 41.59% | Activity [22]: Dose-dependent effect | Activity [23]: 31.2% | pIC50 [24]: 6.21 | Activity [25]: 60% | Activity [26]: 3.67% | pIC50 [2]: 6.38 | Activity [27]: 25.45% | pIC50 [3]: 7.01 | pIC50 [28]: 6.35

O=C(CSc1ccc(NC(=O)CCl)cc1)NCc1ccc(Cl)cc1
pIC50 [1]: < 4.10 | pIC50 [2]: 4.64 | pIC50 [3]: 5.05

C=CC(=O)Nc1ccc(SCC(=O)NCc2cccc(Cl)c2)cc1
pIC50 [1]: < 4.10 | pIC50 [2]: 4.13 | pIC50 [3]: 4.68

O=C(CCl)Nc1ccc(SCC(=O)Nc2cc(Cl)ccn2)cc1
pIC50 [1]: 5.55 | pIC50 [2]: 5.25 | pIC50 [3]: 6.07

CC(C)(C)C(=O)Nc1ccc(SCC(=O)Nc2ccc(Cl)cn2)cc1
pIC50 [1]: < 4.10 | pIC50 [2]: 4.17 | pIC50 [3]: < 4.10

COc1ccccc1C(=O)Nc1nnc(SCC(=O)Nc2ccc(Br)cn2)s1
pIC50 [1]: < 4.10 | pIC50 [2]: < 4.10 | pIC50 [3]: < 4.10

Cc1ccnc(Cl)c1NC(=O)CSc1nnc(NC(=O)CCl)s1
pIC50 [1]: 4.15 | pIC50 [2]: 4.22 | pIC50 [3]: 4.46

O=C(CSc1ccc(NC(=O)CCCl)cc1)NCc1ccc(Cl)cc1
pIC50 [1]: < 4.10 | pIC50 [2]: 4.22 | pIC50 [3]: 4.50

COc1ccccc1C(=O)Nc1nnc(SCC(=O)Nc2ccc(C)cn2)s1
pIC50 [1]: < 4.10 | pIC50 [2]: < 4.10 | pIC50 [3]: < 4.10

O=C(CSc1nnc(NC(=O)CCCl)s1)Nc1ccc(Br)cn1
pIC50 [1]: 5.28 | pIC50 [2]: 6.25 | pIC50 [3]: 6.37

CC(C)(C)C(=O)Nc1ccc(SCC(=O)Nc2cc(Cl)ccn2)cc1
pIC50 [1]: < 4.10 | pIC50 [2]: 4.45 | pIC50 [3]: < 4.10

Cc1ccc(NC(=O)CSc2nnc(NC(=O)CCl)s2)nc1
pIC50 [1]: 4.96 | pIC50 [2]: 4.81 | pIC50 [3]: 4.74

O=C(CSc1nnc(NC(=O)c2c(Cl)cccc2Cl)s1)Nc1ccc(Br)cn1
pIC50 [1]: 4.59 | pIC50 [2]: 4.77 | pIC50 [3]: 4.73

O=C(CSc1ccc(NC(=O)C(Cl)Cl)cc1)Nc1ccc(Br)cn1
pIC50 [1]: < 4.10 | pIC50 [2]: 4.32 | pIC50 [3]: 4.25

O=C(CCCCl)Nc1ccc(SCC(=O)Nc2ccc(Cl)cn2)cc1
pIC50 [1]: < 4.10 | pIC50 [2]: < 4.10 | pIC50 [3]: < 4.10

O=C(CCCl)Nc1ccc(SCC(=O)Nc2ccccn2)cc1
pIC50 [1]: 4.15 | pIC50 [2]: 4.18 | pIC50 [3]: 4.53

O=C(CCl)Nc1ccc(SCC(=O)Nc2ccccn2)cc1
pIC50 [1]: 5.11 | pIC50 [2]: 4.92 | pIC50 [3]: 4.76

COc1ccccc1C(=O)Nc1nnc(SCC(=O)Nc2ccc(Cl)cn2)s1
pIC50 [1]: < 4.10 | pIC50 [2]: < 4.10 | pIC50 [3]: < 4.10

O=C(CCCl)Nc1ccc(SCC(=O)Nc2cc(Cl)ccn2)cc1
pIC50 [1]: 4.66 | pIC50 [2]: 4.96 | pIC50 [3]: 4.91

O=C(CSc1nnc(NC(=O)CCl)s1)Nc1ccc(Br)cn1
pIC50 [1]: 5.47 | pIC50 [2]: 5.12 | pIC50 [3]: 4.86

O=C(CSc1nnc(NC(=O)CCCCl)s1)Nc1ccc(Cl)cn1
pIC50 [1]: < 4.10 | pIC50 [2]: 4.26 | pIC50 [3]: < 4.10

C=CC(=O)Nc1ccc(SCC(=O)Nc2cc(Cl)ccn2)cc1
pIC50 [1]: 4.60 | pIC50 [2]: 4.71 | pIC50 [3]: 4.83

O=C(CCl)Nc1ccc(SCC(=O)Nc2ccc(Br)cn2)cc1
pIC50 [6]: 5.21 | pIC50 [10]: 6.55 | pIC50 [13]: 4.86 | pIC50 [17]: 5.24 | pIC50 [19]: 6.37 | pIC50 [1]: 5.68 | pIC50 [24]: 5.92 | pIC50 [2]: 6.28 | pIC50 [3]: 6.54 | pIC50 [28]: 6.17

COc1ccccc1C(=O)Nc1nnc(SCC(=O)Nc2c(C)ccnc2Cl)s1
pIC50 [1]: < 4.10 | pIC50 [2]: < 4.10 | pIC50 [3]: < 4.10

O=C(CCCl)Nc1ccc(SCC(=O)Nc2ccc(Br)cn2)cc1
pIC50 [1]: 4.81 | pIC50 [2]: 5.80 | pIC50 [3]: 4.61

O=C(CSc1ccc(NC(=O)CCl)cc1)NCc1cccc(Cl)c1
pIC50 [1]: < 4.10 | pIC50 [2]: 4.48 | pIC50 [3]: 5.11

O=C(CSc1ccc(NC(=O)C(Cl)(Cl)Cl)cc1)Nc1ccc(Cl)cn1
pIC50 [1]: < 4.10 | pIC50 [2]: < 4.10 | pIC50 [3]: < 4.10

Source: ChEMBL document CHEMBL2375227, “Novel small molecules as apoptosis inducers: synthesis, preliminary structure-activity relationships, and in vitro biological evaluation” (Bioorg Med Chem Lett, 2013)
